For 18 compounds, inhibition, Imax and IC50 results are on record in ChEMBL document CHEMBL1641376, “Novel bis-, tris-, and tetrakis-tertiary amino analogs as antagonists at neuronal nicotinic receptors that mediate nicotine-evoked dopamine release” (Bioorg Med Chem Lett, 2011).

What all share (format): functional, tissue-based
Test [1] has as its target Neuronal acetylcholine receptor subunit alpha-6 (Rattus norvegicus) (UniProt P43143). The test is described as follows: Antagonist activity at alpha6 nAChR in rat striatum assessed as inhibition of nicotine-induced [3H]dopamine release at 100 nM relative to control. The gist of the method:
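Superfused rat striatal slices preloaded with [3H]DA. Nicotine-evoked [3H]DA release was elicited by 10 μM nicotine with 100 nM analogue present. Inhibition is expressed as a percentage of the nicotine response under control conditions without analogue. At least 3 independent experiments, each in duplicate.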

For test [2] the target is unchanged. The test is described as follows: Antagonist activity at alpha6 nAChR in rat striatum assessed as inhibition of nicotine-induced [3H]dopamine release relative to nicotine. In outline:
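[3H]DA release from superfused rat striatal slices was evoked by 10 μM nicotine and tested across a full analogue concentration range. IC50 and Imax were derived from the concentration-response curves, with inhibition relative to the nicotine response in the absence of analogue. 4–6 independent experiments.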

The target in test [3] is Neuronal acetylcholine receptor subunit alpha-6 (Rattus norvegicus, UniProt P43143). The test is described as follows: Antagonist activity at alpha6 nAChR in rat striatum assessed as inhibition of nicotine-induced [3H]dopamine release. In outline: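 Superfused rat striatal slices preloaded with [3H]DA; release evoked by 10 μM nicotine. Screening used 100 nM analogue, with inhibition expressed as % of the nicotine response without analogue (≥3 independent experiments, each in duplicate). Compounds giving >40% inhibition had full concentration-response curves run to derive IC50 and Imax (4–6 independent experiments).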
Neuronal acetylcholine receptor subunit alpha-6, sequence (P43143 whole entry, the tested form may be a part): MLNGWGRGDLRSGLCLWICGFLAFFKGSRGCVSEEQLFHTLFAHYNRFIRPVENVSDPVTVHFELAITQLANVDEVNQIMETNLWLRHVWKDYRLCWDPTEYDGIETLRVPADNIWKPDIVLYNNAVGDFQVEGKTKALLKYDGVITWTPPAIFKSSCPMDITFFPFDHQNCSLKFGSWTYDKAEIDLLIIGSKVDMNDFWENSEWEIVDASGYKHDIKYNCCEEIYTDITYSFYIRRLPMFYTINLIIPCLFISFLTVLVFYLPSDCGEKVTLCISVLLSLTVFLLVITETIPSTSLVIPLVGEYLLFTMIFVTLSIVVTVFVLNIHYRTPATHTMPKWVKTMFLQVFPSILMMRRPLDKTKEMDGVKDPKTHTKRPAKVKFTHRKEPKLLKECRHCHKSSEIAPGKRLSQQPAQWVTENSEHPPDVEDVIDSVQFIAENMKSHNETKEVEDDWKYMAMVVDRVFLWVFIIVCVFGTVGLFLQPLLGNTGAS

Neuronal acetylcholine receptor subunit alpha-6 (Rattus norvegicus), sequence (P43143 whole entry, the tested form may be a part): as above

Regarding `c1ccc2c[n+](CCCCCc3cc(CCCCC[n+]4ccc5ccccc5c4)cc(CCCCC[n+]4ccc5ccccc5c4)c3)ccc2c1`, the inhibition in test [1] came to 28%.
As for `CC1=CCCN(CCCC#Cc2cc(C#CCCCN3CCC=C(C)C3)cc(C#CCCCN3CCC=C(C)C3)c2)C1`, in test [1], the inhibition came out at 83%. In addition, the Imax in test [2] turned out to be 67%. The IC50 in test [3] stood at 0.00322 µM.
Regarding `c1ccc2c(c1)CCN(CCCCCCCCCCCCN1CCc3ccccc3C1)C2`, the Imax in test [2] was found to be 76%. Besides, the half-maximal inhibitory concentration (IC50) in test [3] was 0.00859 µM.
For `c1ccc2c[n+](CCCCCc3cc(CCCCC[n+]4ccc5ccccc5c4)c(CCCCC[n+]4ccc5ccccc5c4)cc3CCCCC[n+]3ccc4ccccc4c3)ccc2c1`, in that order: 52% and 0.056 µM.
As to `c1ccc2c(c1)CCN(CCCCCc1cc(CCCCCN3CCc4ccccc4C3)cc(CCCCCN3CCc4ccccc4C3)c1)C2`, the inhibition in test [1] was found to be 58%. The Imax in test [2] is 58%. The IC50 in test [3] is 0.00035 µM.
With `Cc1ccc[n+](CCCCCCCCCC[n+]2cccc(C)c2)c1`, the Imax in test [2] stood at 63%. In addition, the IC50 in test [3] is 0.18 µM.
The like results for `Cc1ccc[n+](CCCCCCCCCCCC[n+]2cccc(C)c2)c1` were, in that order, 63% and 0.002 µM.
Take `C(#Cc1ccccc1C#CCCCN1CCc2ccccc2C1)CCCN1CCc2ccccc2C1`: the inhibition in test [1] came out at 18%.
Take `OCCCC1=CCCN(CCCCCc2cc(CCCCCN3CCC=C(CCCO)C3)c(CCCCCN3CCC=C(CCCO)C3)cc2CCCCCN2CCC=C(CCCO)C2)C1`: in test [1], the inhibition turned out to be 40%. The Imax in test [2] worked out at 64%. In test [3], the half-inhibitory concentration (IC50) was 0.03 µM.
Turning to `OCCCc1ccc[n+](CCCCCc2cc(CCCCC[n+]3cccc(CCCO)c3)c(CCCCC[n+]3cccc(CCCO)c3)cc2CCCCC[n+]2cccc(CCCO)c2)c1`, the inhibition in test [1] is 41%. The Imax in test [2] was found to be 63%. Moreover, the concentration for half-maximal inhibition (IC50) in test [3] turned out to be 0.003 µM.
Consider `CC1=CCCN(CCCCCCCCCCCCN2CCC=C(C)C2)C1`, for which the inhibition in test [1] was determined as 50%. Also, the Imax in test [2] was determined as 60%. The half-maximal inhibitory concentration (IC50) in test [3] is 0.00095 µM.
Regarding `c1ccc2c[n+](CCCCCCCCCCCC[n+]3ccc4ccccc4c3)ccc2c1`, the Imax in test [2] was determined as 53%. Besides, the IC50 in test [3] is 0.04 µM.
Consider `Cc1ccc[n+](CCCC#Cc2cc(C#CCCC[n+]3cccc(C)c3)cc(C#CCCC[n+]3cccc(C)c3)c2)c1`, for which, in test [1], the inhibition came to 40%. For the same compound, the Imax in test [2] turned out to be 67%. Also, the IC50 in test [3] was 0.0002 µM.
`c1ccc2c(c1)CCN(CCCCCCCCCCN1CCc3ccccc3C1)C2`: the Imax in test [2] came to 74%. In addition, the IC50 in test [3] is 0.00991 µM.
Regarding `c1ccc2c[n+](CCCCCCCCCC[n+]3ccc4ccccc4c3)ccc2c1`, in test [2], the Imax was found to be 95%. Also, the IC50 in test [3] turned out to be 0.07 µM.
With `c1ccc2c(c1)CCN(CCCCCc1cc(CCCCCN3CCc4ccccc4C3)c(CCCCCN3CCc4ccccc4C3)cc1CCCCCN1CCc3ccccc3C1)C2`, in test [1], the inhibition came out at 84%. The Imax in test [2] came to 64%. Further, the IC50 in test [3] is 0.205 µM.
In the case of `CC1=CCCN(CCCCCCCCCCN2CCC=C(C)C2)C1`, the inhibition in test [1] was determined as 36%. Also, the Imax in test [2] stood at 65%. Also, the IC50 in test [3] stood at 0.0374 µM.
With `C(#Cc1ccccc1C#CCCC[n+]1ccc2ccccc2c1)CCC[n+]1ccc2ccccc2c1`, in test [2], the Imax amounted to 59%. Besides, in test [3], the IC50 stood at 0.063 µM.

For orientation: inhibition means how much of the control response was suppressed. As usually defined, the IC50 is the concentration at which inhibition is half-maximal.
